Experimental data taken from the RNAGym collection of RNA variant scans (doi:10.1126/science.aae0568).
This sample holds only a part of the variants without activity.

B1: tRNA (parent)
chain: GUUCCGUUGGCGUAAUGGUAACGCGUCUCCCUCCUAAGGAGAAGACUGCGGGUUCGAGUCCCGUACGGAACG

Variants of: B1
Assay: yeast fitness relative to wild type (ratio to wild type); higher = fitter; tRNA-Arg(CCU), competitive growth, 37 C, YPD
Procedure, shortened: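 Variants of the tRNA-Arg(CCU) gene were chemically synthesised with a 3% per-site mutation rate across 69 sites and placed at the native genomic locus in Saccharomyces cerevisiae. Six parallel replicates of the pooled strains were competed in YPD at 37°C for 24 hours, and gene amplicons from the start and end populations were read by 100-nucleotide paired-end sequencing. Darwinian fitness relative to wild type was derived from changes in genotype frequencies. Genotypes required ≥ 100 starting reads, and estimates < 0.5 were set to 0.5.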

Which yeast fitness does the source give for GUUCUGUUGGCGUAAUCGUAACGCGUCUCGCUCCUAAGGAGAAGACUGCGGGUUCGAGACCCGUACGGAACG [C5U G17C C30G U59A] here?
Its yeast fitness is ≤ 0.5.

For GUUCUGUUGGCGUAAUGGUAACGCGUCUCCCUCCUAAGGAGAAGACUGCGCGUUCGCGUCCCGUACGGAACG [C5U G51C A57C], which yeast fitness is on record?
Its yeast fitness is ≤ 0.5.

Which yeast fitness does the source give for GUUCUGUUGGCGUAAUGGUAACACGUCUCCCUCCUAAGGAGAAGAGUGGGGGUUCGAGUCCCGUACGGAACG [C5U G23A C46G C49G] here?
Its yeast fitness is ≤ 0.5.

For GUUCUGUUGGCGUAAUGGUAACGCAUCUCCCUCCUAAGGAGAAGACUGCGGGUUCGAGUCCCGUACGGACCG [C5U G25A A70C], which yeast fitness is on record?
The yeast fitness was 0.796.

Which yeast fitness does the source give for GUUCUGUUGGCGUAAUGGUAACGCCUCUCCCUCCUAAGGAGAAGACUGAGGGUUCCAGUCCGGUACGGAACG [C5U G25C C49A G56C C62G] here?
The yeast fitness was ≤ 0.5.

Which yeast fitness does the source give for GUUCUGUUGGCGUAAUGCUAACGCGUCCCCCUCCUAAGGAGAAGACUGCGGGUUCGAGUCCCAUACGGAACG [C5U G18C U28C G63A] here?
Its yeast fitness is ≤ 0.5.

For GUUCUGUUGGCGUAAUCGUAACGCGUCUCGCUCCUAAGGAGAAGACUGCGGGUUCGAGUCCCGUACGGAACG [C5U G17C C30G], which yeast fitness is on record?
Its yeast fitness is ≤ 0.5.

For GUUCUGUUGGCGUAAUAGUAACGCGUCUCCCUCCUAAGGAGAAGACUGCGGGUUAGAGUCCCGUACAGAGCG [C5U G17A C55A G67A A70G], which yeast fitness is on record?
The yeast fitness was ≤ 0.5.

Which yeast fitness does the source give for GUUCUGUUGGCGUAAUCGUAACGCGUCUCACUCCUAAGGAGAAGACUGCGGGUUCGCGUCCCGUACGGAACG [C5U G17C C30A A57C] here?
The yeast fitness was ≤ 0.5.

For GUUCUGUUGGCGUAAUGGUAACGCGUCUCCCUCCUAAGGAGAAGACUGCGCGCUCGAGUCCCGUACGGAACG [C5U G51C U53C], which yeast fitness is on record?
Its yeast fitness is ≤ 0.5.

With GUUCUGUUGGCGUAAUGGUAACGCAUCUCCCUCCUAUGGCGAAGACUGCGGGUUCGAGUCACGUACGGAACG [C5U G25A A37U A40C C61A] as the variant, how does the yeast fitness read?
Its yeast fitness is ≤ 0.5.

Which yeast fitness does the source give for GUUCUGUUGGCGUAAUGGUAACGCGUCUCCCUCCUAAGGAGAACACUGCGGGUUCGAGUCCCCUACGGAACG [C5U G44C G63C] here?
The yeast fitness was 0.686.

Which yeast fitness does the source give for GUUCUGUUGGCGUAAUGGUAACGCGUCUCCCUCCUAAGGAGAAGACUACAGGUUUGAGUCCCGUCCGGAACG [C5U G48A G50A C55U A65C] here?
The yeast fitness was ≤ 0.5.

For GUUCUGUUGGCGUAAUGGUAACGCCUCUCCCUCCUAAGGAGAAGACUGCGGGUUCGAGUCCCGUACGGAACG [C5U G25C], which yeast fitness is on record?
Its yeast fitness is 0.997.

For GUUCUGUUGGCGUAAUGGUAACGCAUCUCCCUCCUAAGGAGAAGACUGCGGGUUCGAGUCCCGUACGGAACG [C5U G25A], which yeast fitness is on record?
Its yeast fitness is 0.891.

With GUUCUGUUGGCGUAAUGGUAACGCGUCUCCCUCCUAACGAGAAGAUUGCGGGUUCGAGUUCCGUACGGAACG [C5U G38C C46U C60U] as the variant, how does the yeast fitness read?
The yeast fitness was ≤ 0.5.

With GUUCUGUUGGCGUAAUGGUAACGCGUCUCCCUCCUAAGGAGAACACUGUGGGUUCGAGUCCCGGACAGAACG [C5U G44C C49U U64G G67A] as the variant, how does the yeast fitness read?
Its yeast fitness is 0.51.

For GUUCUGUUGGCGUAAUGGUAACACGUGUCCGUCCUAAGGAGAAGACUGCCGGUUCGACUCCCGUACGGAACG [C5U G23A C27G C31G G50C G58C], which yeast fitness is on record?
The yeast fitness was 0.557.

Which yeast fitness does the source give for GUUCUGUUGGCGUAAUGGUAACACGUCUCCUUCCUAAGGAGAAGACUGCGGGUUCGAGUCCCGUGCGGAACG [C5U G23A C31U A65G] here?
The yeast fitness was ≤ 0.5.

For GUUCUGUUGGCGUAAUGCUAACGCGUCUCCCUCCUAAGGAGAAGUCUGCGGGUUCGAGUCCCGUACGGAACG [C5U G18C A45U], which yeast fitness is on record?
The yeast fitness was ≤ 0.5.

With GUUCUGUUGGCGUAAUGCUAAUGCGUCUCCCUCCUAAGGAGAAGACUGCAGCUUCGAGUCCCGUACGGAACG [C5U G18C C22U G50A G52C] as the variant, how does the yeast fitness read?
Its yeast fitness is ≤ 0.5.

For GUUCUGUUGGCGUAAUGGUAACGCGUCUCCCUCCUAAGGAGAAGACUGCAGGUUCGAGUCCCGUACGGAACG [C5U G50A], which yeast fitness is on record?
The yeast fitness was 0.888.

With GUUCUGUUGGCGUAAUGGUAACGCGUCUCCCUCCUAAAGAGGAGACUGCGGGUUCGAGUCCCGUACGGAACG [C5U G38A A42G] as the variant, how does the yeast fitness read?
Its yeast fitness is 0.605.

For GUUCUGUUGGCGUAAUCGUAACGCGUCUCCCUCCUAAGGAGAAGAAUGCGGGUUCGAGUCCCGUACGGAACG [C5U G17C C46A], which yeast fitness is on record?
The yeast fitness was 0.556.

Which yeast fitness does the source give for GUUCUGUUGGCGUAAUCGUAACGCGUCUCCCUCCUAAGGAGAAGACUGCGGGUUCGAGUCCCGUACGGAACG [C5U G17C] here?
Its yeast fitness is 0.721.

For GUUCUGUUGGCGUAAUCGUAACGCGUCUCGCUCCUAAGGAGAAGACUGCGGGUUGGAGUCCCGUACGGAACG [C5U G17C C30G C55G], which yeast fitness is on record?
Its yeast fitness is ≤ 0.5.

With GUUCUGUUGGCGUAAUGGUAACGCGUCUCCCUCCUAAGGAGAAAACUGCGGGUUCGAGUCCCGUACGAAACG [C5U G44A G68A] as the variant, how does the yeast fitness read?
Its yeast fitness is 0.522.

With GUUCUGUUGGCGUAAUGCUAACGCGUCUCCCUCCUAAGGAGAAGACUGCGGGUUCGAGUCCCGUACGGAACG [C5U G18C] as the variant, how does the yeast fitness read?
The yeast fitness was 0.721.

For GUUCUGUUGGCGUAAUGGUAACGCGUCUCCCUCCUAAGGAAAAGACUGCGGGUUCCAGUCCGGUACGCAACG [C5U G41A G56C C62G G68C], which yeast fitness is on record?
Its yeast fitness is ≤ 0.5.

With GUUCUGUUGGCGUAAUGGUAACGCGUCUCCCUCCUAAGGAGAAGACUGCGCGCUCGAGUCCCGUACGGGACG [C5U G51C U53C A69G] as the variant, how does the yeast fitness read?
Its yeast fitness is ≤ 0.5.

For GUUCUGUUGGCGUAAUGGUAACGCGUCUCCCUCCUAAGGAGAAGACUUCGGGUUCGAGUCCCGUACGGACCG [C5U G48U A70C], which yeast fitness is on record?
The yeast fitness was 0.707.

For GUUCUGUUGGCGUAAUGGUAACGCGUCUCCCUCCUAAAGAGAAGACUGCGGGUUCGAGUCCCGUACGGAACG [C5U G38A], which yeast fitness is on record?
The yeast fitness was 1.03.

With GUUCUGUUGGCGUAAUCGUAACGCGGCUCCCUCCUAAGGAGAAGACUGCGGGUUCGAGUCCCGUACGGAACG [C5U G17C U26G] as the variant, how does the yeast fitness read?
Its yeast fitness is 0.511.

For GUUCUGUUGGCGUAAUGGUAACGCGUCUCCCUCCUAAGGAGAAGACUGCGAGUUCGUGUCCCGUACGGAACG [C5U G51A A57U], which yeast fitness is on record?
Its yeast fitness is ≤ 0.5.

For GUUCUGUUGGCGUAAUCGUAACGCGGCUCCCUCCUAAGGAGAAGACUGCGGGUUCGAGUCCCGUACAGAACG [C5U G17C U26G G67A], which yeast fitness is on record?
The yeast fitness was 0.565.

With GUUCUGUUGGCGUAAUGGUAACGCGUCUCCCUCCUAAGGAGAAGACUGCGGAUUCGAGUCCCGUGCGGAACG [C5U G52A A65G] as the variant, how does the yeast fitness read?
Its yeast fitness is 0.598.

Which yeast fitness does the source give for GUUCUGUUGGCGUAAUGGUAACCCGUCUCCCUCCUAAGGAGAAGACUGCGGGUUCGAGUCCCGUACGGCACG [C5U G23C A69C] here?
The yeast fitness was ≤ 0.5.

For GUUCUGUUGGCGUAAUGGUAACGCGUCUCCCUCCUAAGCAGAAGACUGCGGGUUCGAGAGCCGUACGGAACG [C5U G39C U59A C60G], which yeast fitness is on record?
Its yeast fitness is ≤ 0.5.
